Source: PubChem BioAssay (several laboratories)
GC-A act = GC-A (human) enzyme activation | P16066 | HEK293 GC-A cells, cGMP TR-FRET, EC30 ANP; 0% at EC30 ANP, 100% saturating ANP | activation, % at 10 µM | actives 0.14% (n = 370,000) | AID 1671463; in the data active means activation above about 40%
XiGFP reactiv = reactivates the inactive X chromosome in mouse fibroblasts; XiGFP mouse fibroblasts, % GFP-positive cells imaging, 3 d; cells co-treated with 5-aza-dC sensitizer; scaled so ellipticine positive control = 100%; activation, % at 7.58 µM; actives 0.055% (n = 360,000);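 active means mean normalized replicate activation at least 10% and every replicate at or above 10%; inconclusive means only one of the two criteria met; inactive means mean below 10% and not all replicates reach 10%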
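System: 68-5-11 XiGFP fibroblast line; Timing: 3 days compound exposure; Compound dosing: one concentration, pinned; Benchmarks: positive control ellipticine, 6 µM final; Buffer or medium: DMEM containing 5-aza-dC.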
NPR2 activator = GC-B (human) receptor activation | P20594 | HEK293-GC-B cells, CNP EC30, cGMP TR-FRET; 0% at EC30 CNP, 100% saturating CNP | activation, % at 10 µM | actives 0.11% (n = 370,000) | AID 1920062;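 active means activation at 10 µM reaching about 35% in either raw or pattern-adjusted values, limit read from the data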
Vif inh = inhibitors of HIV Vif; HEK293T cells, Vif self-association by quenched fluorescence, imaging, 24 h; inhibition, % at 7.49 µM; actives 0.35% (n = 340,000); AID 602346; in the data active means inhibition above about 50%, passing the limit was not always enough; inconclusive means no clear call, values can overlap the other calls; inactive means below about 31%
CaV13 FRET inh = Primary screen for inhibitors of IQ motif and Ca2+-dependent inactivation inhibitor domain binding in CACNA1D, Förster resonance energy transfer in living cells, …. actives 0.098% (n = 340,000). inhibition, % at 12.3 µM. HEK cells, CFP/YFP FRET ICDI-IQ, plate reader, 10 min; percent FRET-ratio fall versus neutral wells. AID 743397;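 active means mean replicate inhibition of at least 30% and at least 1% of replicates passing that level; inconclusive means only one of the two criteria is met; inactive means neither criterion is met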
N-glyco inh = N-linked glycosylation inhibition; D54 ERlucT glycosylation luciferase reporter, 24 h; percent of 100 nM tunicamycin response; reporter increase, % at 12.5 µM; actives 0.23% (n = 360,000); AID 588692;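 active means mean luciferase reporter signal, scaled so untreated is 0 and the glycosylation-blocking control 100, at or above a set limit in every replicate; inconclusive means mean reaches the limit but not every replicate does; inactive means mean below the limit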;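 further: luciferase carries N-glycosylation sites so blocking glycosylation raises the light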
A number is an active result; . = inactive; ? = inconclusive; / = no result shown; + = active, no number. Sampled rows, rich in hits. Any-hit rate of the full collection: about 0.7%.

SMILES	GC-A act	XiGFP reactiv	NPR2 activator	Vif inh	CaV13 FRET inh	N-glyco inh
Cc1ccc(S(=O)(=O)N[C@@H]2CC[C@@H](CCNS(=O)(=O)Cc3ccccc3)O[C@@H]2CO)cc1	/	.	/	/	/	/
O=C1OCCC1=COCCCCCOC=C1CCOC1=O	.	.	.	71	.	.
C=CCNC(=S)N/N=C/c1cn(-c2ccccc2)nc1-c1ccc(OC)cc1	.	.	42	.	.	.
COc1ccc(C2C(C#N)=C(N)Oc3cc(O)ccc32)cc1Cl (stereo not drawn)	.	.	.	.	+	.
O=C1N[C@H](c2ccccc2)COCc2cnnn2CC[C@H]1Cc1ccc(C(F)(F)F)cc1	/	.	/	/	/	/
CCN1C(=O)c2cccc3c(S(=O)(=O)Nc4ccccn4)ccc1c23	.	/	.	.	.	50
CC(C)NC(=O)Nc1ccc2c(c1)C(=O)N([C@H](C)CO)C[C@H](C)[C@H](CN(C)C(=O)c1ccccc1)OCCCC[C@@H](C)O2	/	.	/	/	/	/
O=C1CN(S(=O)(=O)c2cc(Br)ccc2Br)CCN1	.	.	.	.	.	.
C/C=C/c1ccc2c(c1)O[C@@H](CN(C)C(=O)C1CCC1)[C@H](C)CN([C@@H](C)CO)S2(=O)=O	/	.	/	/	/	/
Cc1cc(C(=O)N/N=C/c2ccco2)c2ccccc2n1	.	.	.	.	.	.
COc1ccc(-c2cc(=O)c3c(O)c(OC)c(O)cc3o2)cc1	.	/	.	.	/	.
O=C(C[C@H]1C=C[C@@H](NC(=O)CC2CC2)[C@@H](CO)O1)NCC(F)(F)F	/	.	/	/	/	/
Cn1nc(-c2ccc(Cl)cc2)c2cc(C(=O)NCCN3CCOCC3)sc21	.	.	.	.	.	.
c1ccc2[nH]c(-c3ccnc4ccccc34)nc2c1	.	/	.	.	.	.
c1ccc2c(-c3nc4ccccc4[nH]3)cccc2c1	.	.	.	.	.	28
O=C(NC(=O)N1CCN(c2ccccc2F)CC1)c1ccccc1	.	/	.	88.5	.	.
Cc1ccc(OCC(=O)NNc2c3ccccc3nc3ccccc23)cc1	.	.	.	.	48	.
COc1ccc(CC(NC(C)=O)C(=O)NC2CCN(C(=O)c3ccccc3F)CC2)cc1 (stereo not drawn)	.	.	.	70.4	.	.
N#CC1=C(N)Oc2cc(O)ccc2C1c1ccncc1 (stereo not drawn)	.	/	.	.	/	.
CCN1C(=O)c2cccc3c(S(=O)(=O)Nc4nc(C)cs4)ccc1c23	/	/	/	60	/	.
COc1cc2c(cc1OC)C(c1cccs1)N(C(=O)c1cccnc1)CC2 (stereo not drawn)	.	.	.	/	.	80.2
C[C@H](CO)N1C[C@H](C)[C@@H](CN(C)Cc2ccc(C(=O)O)cc2)Oc2ccc(NC(=O)Nc3ccc4c(c3)OCO4)cc2CC1=O	/	.	/	/	/	/
Cc1ccc(S(=O)(=O)N2CCN(C(=O)COC(=O)c3ccccc3OC(F)F)CC2)c(C)c1	.	127.1	.	/	.	.
COc1ccc(S(=O)(=O)n2nc(-c3cc(OC)c(OC)c(OC)c3)cc2N)cc1OC	.	.	.	.	.	.
COc1ccc(/C=N/NC(=O)c2ccc(COc3ccccc3Cl)o2)c(OC)c1C	.	.	.	.	.	43.3
SMILES	GC-A act	XiGFP reactiv	NPR2 activator	Vif inh	CaV13 FRET inh	N-glyco inh
CCCN(CCC)CCNC(=O)c1cc2c(-c3ccc(Cl)cc3)nn(C)c2s1	.	.	.	.	.	.
COc1ccc2c3c(n(C)c2c1)[C@H](CO)N(C(=O)c1ccccc1)CC31CN(Cc2ccccc2OC)C1	/	.	/	/	/	/
CNC[C@H]1OCCCC[C@H](C)Oc2ccc(NS(=O)(=O)c3c(C)noc3C)cc2C(=O)N([C@H](C)CO)C[C@H]1C	/	.	/	/	/	/
COC(=O)c1ccc2nc(-c3ccc(C)cc3)c(Cc3ccc(C)cc3)n2c1	.	.	50	/	.	/
Cn1nc(-c2ccc(Cl)cc2)c2cc(C(=O)NCCCN3CCOCC3)sc21	/	/	/	.	/	33.4
CCN(CC)CCNc1ccc(CO)c2sc3ccccc3c(=O)c12	.	.	.	.	.	.
COc1ccccc1CNC(=O)C[C@H]1CC[C@H]2[C@@H](COC[C@H](O)CN2Cc2cccc(-c3ccncc3)c2)O1	/	.	/	/	/	/
CC(=O)C1=C(C)NC(SCC(=O)c2ccc(Cl)c(Cl)c2)=C(C#N)C1c1ccco1 (stereo not drawn)	.	/	.	82	.	.
COc1cccc(-c2cc(NC=O)c3ncc(-c4cc(OC)c(OC)c(OC)c4)n3c2)c1	.	.	.	77	.	.
CCN1C(=O)c2cccc3c(S(=O)(=O)Nc4ccccc4)ccc1c23	/	/	/	?	/	51
N[C@@H]1CC[C@@H](CCn2cc(C3CCCCC3)nn2)O[C@H]1CO	/	.	/	/	/	/
CCN1CCc2c(sc(NC(=O)Nc3ccc(Cl)c(Cl)c3)c2C(N)=O)C1	.	105	.	/	59	.
N#C/C(=C/c1ccc(-c2ccccc2)o1)c1nc(-c2cccs2)cs1	.	76.7	.	.	/	.
Cc1ccc(Cc2c(-c3ccco3)nc3c(C)cc(Br)cn23)cc1	49	.	50	/	.	.
C[C@H]1CN([C@@H](C)CO)C(=O)c2cc(NC(=O)CCN3CCOCC3)ccc2O[C@H]1CN(C)S(=O)(=O)c1ccc(Cl)cc1	/	.	/	/	/	/
CCn1cnc2c1c(=O)n(Cc1csc(-c3ccccc3)n1)c(=O)n2Cc1ccccc1	.	/	51	.	.	.
CCCc1nn(C)c2c(=O)[nH]c(-c3cc(S(=O)(=O)N(CCO)CCO)ccc3OCC)nc12	50.1	.	56.5	.	.	.
O=C(C[C@@H]1C[C@@H]2c3cc(NC(=O)C4CCOCC4)ccc3O[C@@H]2[C@H](CO)O1)NCc1cccc(F)c1	/	.	/	/	/	/
Cc1c(Cl)cccc1NC(=S)N1CCN(Cc2ccc3c(c2)OCO3)CC1	.	.	.	53	.	.
CN1C(=O)c2cccc3c(S(=O)(=O)N(C)C)ccc1c23	.	.	.	.	.	.
O=C(CC1CC1)N1CC(=O)N2[C@H](C1)[C@@H](c1ccc(C#Cc3ccccc3)cc1)[C@@H]2CO	/	.	/	/	/	/
Cn1c(=O)c2c(nc(NCC3CCCO3)n2Cc2cccc(Br)c2)n(C)c1=O (stereo not drawn)	.	/	38	.	.	.
CCn1cnc2c1c(=O)n(Cc1cccc([N+](=O)[O-])c1)c(=O)n2Cc1ccccc1	.	.	41	.	.	.
